esBAF inh = Bmi1 luciferase reporter increase in mESCs, primary screen, esBAF inhibitor project, mouse ES cells, Bmi1 luciferase knock-in, single point. 24 h; 100% = twice the neutral-well signal. reporter increase, % at 12.5 µM. actives 2% (n = 350,000). AID 602393, 2012; in the data active = activation above about 40%; inconclusive = no clear call, values can overlap the other calls;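 note: 0% = median of the plate's neutral control wells and 100% = double that signal; a rise in the Bmi1 reporter signal indicates esBAF inhibition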
Xi reactivation = activators of inactive X chromosome reactivation, primary screen, imaging, XiGFP fibroblasts, GFP high-content imaging, set 2; XiGFP mouse fibroblasts, % GFP-positive cells imaging, 3 d; cells co-treated with 5-aza-dC sensitizer; scaled so ellipticine positive control = 100%; activation, % at 7.58 µM; actives 0.055% (n = 360,000); AID 743238, 2013;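 active = mean normalized replicate activation at least 10% and every replicate at or above 10%; inconclusive = only one of the two criteria met; inactive = mean below 10% and not all replicates reach 10%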;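 note: 0% = median of on-plate neutral control wells and 100% = ellipticine 6 µM median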
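System: 68-5-11 XiGFP fibroblast line | Buffer or medium: DMEM containing 5-aza-dC | Compound: Single point | Times: Compounds 3 days, fix/stain 15 min at room temperature | Benchmarks: Positive control ellipticine, 6 µM final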
MITF act = activators of MITF-driven TRPM1 promoter reporter, primary screen, cell-based, SK-MEL-5, luciferase, single point | actives 0.75% (n = 300,000) | SK-MEL-5 TRPM1-promoter luciferase, 24 h; % of positive control, neutral wells = 0 | activation, % at 12.5 µM;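 active = mean activation of at least 80% with every replicate also reaching 80%; inconclusive = mean reaches 80% but some replicate falls short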;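 note: 0% = neutral control wells and 100% = parthenolide positive control wells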
NSD2 inh = NSD2 histone methyltransferase inhibitors, primary screen, biochemical, AlphaScreen, single concentration, set 2; Histone-lysine N-methyltransferase NSD2 (Homo sapiens), O96028; NSD2 peptide methylation, 120 min; inhibition, % at 12.5 µM; actives 0.54% (n = 310,000); in the data active = inhibition above about 50%
Wnt act = Wnt/beta-catenin pathway activators, primary screen, cell-based, plate reader, single point | Wnt/beta-catenin reporter cell assay, activator | activation, % at 9.35 µM | actives 1.2% (n = 300,000); in the data active = activation above about 30%, passing the limit was not always enough; inconclusive = no clear call, values can overlap the other calls;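 note: 0% = neutral control wells and 100% = positive control wells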
Casp6 inh = human caspase-6 inhibitors, primary screen, biochemical, VEID-R110 fluorescence, single point, set 2 | inhibition, % at 12.5 µM | AID 686996, 2013 | P55212 | actives 0.53% (n = 350,000) | purified caspase-6, Z-VEID-R110 cleavage fluorescence;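 active = mean inhibition across replicates at least about 35%, with every replicate also reaching that limit, limit read from the data; inconclusive = only one of the two criteria met; inactive = neither criterion met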;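 note: 0% = median of neutral control wells and 100% = no fluorescence left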
* marks the source's active call; other numbers are inactive results; ? = inconclusive; / = no result shown. An excerpt weighted towards active compounds, which were near 3% of everything screened.

SMILES	esBAF inh	Xi reactivation	MITF act	NSD2 inh	Wnt act	Casp6 inh
O=C(OCc1nc2ccsc2c(=O)[nH]1)c1ccc(Cl)nc1	-1	0	-8	0	41*	2
COc1ccccc1S(=O)(=O)Nc1ccc2c(c1)OC[C@H](C)NC[C@H](C)[C@@H](OC)CN(C)C2=O	/	0	/	/	/	0
C/C=C/c1ccc([C@H]2[C@H]3CN(Cc4ccc(C(=O)OC)cc4)CC(=O)N3[C@H]2CO)cc1	/	1	/	/	/	-2
C[C@@H]1CCCCO[C@H](CN(C)C(=O)Nc2ccc(F)cc2)[C@H](C)CN([C@@H](C)CO)C(=O)c2cc(NS(=O)(=O)c3ccccc3)ccc2O1	4	-1	/	/	/	0
COCCOC(=O)c1[nH]c2c(c1C)C(=O)CC(c1ccco1)C2 (centres undefined)	-9	0	/	/	-6	50*
O=C(Nc1ccccc1)c1cc(C2CCCCN2S(=O)(=O)c2ccccc2)on1 (centres undefined)	52*	0	/	-3	18	-1
CC(=O)N1[C@@H](CO)[C@@H]2c3ccccc3N(S(=O)(=O)c3cccc(C)c3)C[C@@H]21	1	1	/	/	/	0
Cc1ccccc1Nc1nc(N)nc(COC(=O)c2cccn2C)n1	48*	/	/	0	66*	/
CCN1CCN(c2ccc(NC(=O)c3ccco3)cc2)CC1	/	0	86*	/	16	1
Cc1ccsc1/C=N/N1CCN(c2ccccc2)CC1	49*	/	63	-1	19	0
CCC(=O)Nc1ccc2nc(C3CC3)n(Cc3ccccc3)c(=O)c2c1	/	/	?	0	/	/
O=C(CCC1CCCCC1)Nc1ccccc1-c1ccccc1	-2	/	-5	-4	-5	5
S=c1[nH]cc(-c2ccccc2)n1-c1cccc(Cl)c1	/	1	-1	5	7	55*
CCOC(=O)c1cc2c(s1)-c1ccccc1CC2	57*	/	32	-3	0	/
O=C(N/N=C\c1c(O)ccc2ccccc12)c1ccc(O)cc1	-63	0	/	2	0	-1
O=C(CNC(=O)c1ccc(Cl)cc1Cl)OCC(=O)N1CCOCC1	/	/	/	-2	/	/
COc1ccccc1C(=O)NC1CC2CCC(C1)N2Cc1ccccc1 (centres undefined)	1	0	-3	0	-1	-12
N#Cc1c(N2CCCC2)nc(N)c2c(N)nc(N3CCCC3)cc12	69*	/	0	/	/	/
COc1ccccc1-c1ccc([C@@H]2[C@@H](CO)N3CCCCN(C(=O)NC4CCCC4)C[C@H]23)cc1	-4	0	/	/	/	0
O=C(/C=C/c1ccc(Br)cc1)c1ccco1	/	0	5	0	2	1
Cc1cc2nc(/C=C/c3nc4cc(C)c(C)cc4[nH]3)[nH]c2cc1C	6	0	5	4	7	1
C[C@H]1CN([C@@H](C)CO)C(=O)c2cc(C3=CCCCC3)cnc2O[C@@H]1CN(C)C(=O)Nc1ccccc1	-1	0	/	/	/	3
COc1ccc(CN2C(=O)CS/C2=N/N=C/c2ccccc2)cc1	/	0	/	-2	5	2
O=C(Nc1ccc(F)cc1)c1cccc2ccccc12	25	0	/	0	4	0
CC/C(=N\Nc1nncc2ccccc12)c1ccc(F)cc1	41*	0	88*	0	20	-8
SMILES	esBAF inh	Xi reactivation	MITF act	NSD2 inh	Wnt act	Casp6 inh
COCCn1c(C)cc(C(=O)CSc2nc3ccccc3c(=O)n2Cc2ccco2)c1C	97*	0	43	-2	55*	0
C[C@@H]1CN([C@@H](C)CO)C(=O)c2cccc(NC(=O)Nc3ccc(F)cc3)c2O[C@H]1CN(C)Cc1ccccc1	0	0	/	/	/	2
CO[C@@H](CN(C)C(=O)c1ccccc1F)[C@@H](C)CN([C@@H](C)CO)S(=O)(=O)c1ccc(Cl)cc1	1	0	/	/	/	3
O=C1OC(c2ccc(Br)cc2)=N/C1=C\c1ccco1	/	0	14	3	1	21
CC(C)CC#Cc1ccc2c(c1)O[C@@H](CN(C)C(=O)Cc1ccccc1)[C@H](C)CN([C@H](C)CO)S2(=O)=O	-3	0	/	/	/	-1
Oc1[nH]c(=S)sc1C=C1N=c2ccccc2=N1	26	0	/	6	42*	3
CCCCN(C)S(=O)(=O)c1ccc(C(=O)N=c2sc3cc(NC(C)=O)ccc3n2C)cc1	/	0	2	-2	39*	/
COc1ccc(-c2nnc(-c3ccc(N)cc3)o2)cc1	24	/	/	9	53*	/
O=C(C1CCCC1)N1CC[C@@H]2[C@H]1c1cc(C3=CCCCC3)ccc1N[C@@H]2CO	/	0	/	/	/	1
COc1ccc(-c2csc(Nc3ccc(S(=O)(=O)Nc4cc(OC)nc(OC)n4)cc3)n2)cc1	/	0	10	/	/	/
CC(=O)N1C[C@@H]2C(c3ccccc3)[C@H](C1)N2C(C)=O (some centres undefined)	/	0	/	/	/	/
COc1ccc(NC(=O)c2ccccc2NC(=O)COc2ccccc2)cc1	/	/	17	0	/	/
COc1ccc(-c2ccc3ccccc3n2)cc1OC	/	1	100*	-3	31*	6
O=C(c1cc2ccccc2[nH]1)N1CCOCC1	/	0	-23	0	36*	/
O=c1sc(Nc2ccccc2)nc2ccsc12	82*	/	74	-1	/	/
COc1cc(-c2nnc(-c3cccs3)o2)cc(OC)c1OC	6	/	0	0	/	/
O=C(/C=C/c1cccs1)NCc1cccs1	/	0	/	4	43*	-1
COc1cccc(-c2nc3ccc(C(=O)NC(C)Cc4cccnc4)cc3o2)c1 (centres undefined)	54*	0	40	26	23	22
C[C@H](CO)N1C[C@H](C)[C@@H](CN(C)S(=O)(=O)c2cn(C)cn2)Oc2ccc(NC(=O)Nc3ccc(F)cc3)cc2CC1=O	-3	0	/	/	/	/
O=c1c2ccccc2oc2ccc(-c3ccc4cc[nH]c4c3)cc12	-2	/	104*	/	/	/
O=C(C[C@@H]1CC[C@H](NC(=O)Nc2ccc3c(c2)OCO3)[C@@H](CO)O1)NCCCN1CCOCC1	-2	0	/	/	/	-4
O=C(Nc1ccc2nc(C3CC3)n(Cc3ccccc3)c(=O)c2c1)C1CC1	67*	0	115*	-1	24	-2

High-throughput results from PubChem BioAssay.
